This note sets out measurements from publication PMC11960622 (RSC Advances, 2025).

Assay [1] deals with calf thymus DNA. The experiment in a line: DNA/methyl green assay. Particulars: read-out: DNA binding IC50; methyl green displacement, 24 h, pH 7.5. A digest of the protocol:
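Calf thymus DNA (10 mg) and methyl green (20 mg) in 100 mL 0.05 M Tris–HCl pH 7.5 with 7.5 mM MgSO4, stirred 24 h at 37 °C. Ethanol solutions of test compounds at 10, 100 and 1000 μM were dried under vacuum in wells, then complex added. Incubated at room temperature in the dark; A642.5–645 read at 24 h, normalized to untreated complex; IC50 fitted. Doxorubicin control.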

In assay [2] the target is topo-II enzyme. As to the kind of experiment: In vitro topoisomerase II inhibitory activity. It is filed as biochemical. Conditions: read-out: Topo-II assay IC50.
Assay [3] relates to A549 cells. The experiment in a line: MTT cytotoxicity assay, A549. It is filed as cell-based. Conditions: for IC50: Homo sapiens, A549, 72 h, read-out: IC50 A549; for fold more toxic to A549 cells than VERO normal cells: selectivity VERO/A549. The method, boiled down: (§1)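 ATCC cells in RPMI 1640 with 10% heat-inactivated FBS and penicillin/streptomycin, 37 °C, 5% CO2. Trypsinized cells seeded at 1000–2000 per well, grown 24 h, then exposed 72 h to free or Cs/PVA-nanogel-loaded test compound (0.1, 10, 100, 1000 μM). MTT 2 h, formazan dissolved in acidified isopropanol, A570 read. Viability expressed versus control; IC50 derived.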
In general terms: Tetrazolium dyes change colour on reduction, which living cells bring about.

The test system of assay [4] is HepG2 cells. As to the kind of experiment: MTT cytotoxicity assay, HepG2. It is filed as cell-based. Conditions: for IC50: Homo sapiens, HepG2, 72 h, read-out: IC50 HepG2; for fold toxic to HepG-2 cells than ordinary VERO cells: selectivity VERO/HepG-2. A digest of the protocol:
as §1

The test system of assay [5] is MCF-7 cells. As to the kind of experiment: MTT cytotoxicity assay, MCF-7. Type of assay: cell-based. Particulars: for IC50: Homo sapiens, MCF7, 72 h, read-out: IC50 MCF-7; for fold more toxic to MCF-7 cells than ordinary VERO cells: selectivity VERO/MCF-7. A digest of the protocol: as §1
Assay [6] relates to HCT116 cells. The experiment in a line: MTT cytotoxicity assay, HCT116. Conditions: for IC50: Homo sapiens, HCT-116, 72 h, read-out: IC50 HCT116; for fold more toxic to HCT-116 cells than normal VERO cells: selectivity VERO/HCT-116. It is filed as cell-based.

For orientation: IC50 means the concentration at which inhibition is half-maximal.

On to `COc1cccc2c1C(=O)c1c(O)c3c(c(O)c1C2=O)C[C@@](O)(C(=O)CO)C[C@@H]3O[C@H]1C[C@H](N)[C@H](O)[C@H](C)O1` [Doxorubicin, reference compound], for which the results for the IC50 in assay [1], in assay [2] and in assay [3] were 31.3 ± 1.8 µM, 0.94 ± 0.4 µM and 8.54 ± 0.8 µM, respectively.

In the case of `NC1=NC(=NS(=O)(=O)c2ccc(N)cc2)NC(=O)C1N=Nc1ccccc1C(=O)O` (stereo not drawn) [Compound 4, 2-((4-Amino-2-(((4-aminophenyl)sulfonyl)imino)-6-oxo-1,2,5,6-tetrahydropyrimidin-5-yl)diazenyl)-benzoic acid], the IC50 in assay [4] turned out to be 7.12 ± 0.5 µM; in assay [5], 7.85 ± 0.5 µM; in assay [1], 36 ± 3.5 µM; in assay [6], 9.77 ± 1.1 µM; in assay [2], 1.2 ± 0.4 µM; in assay [3], 5.5 ± 0.5 µM. The “fold toxic to HepG-2 cells than ordinary VERO cells” value (shortened to “fold toxic”) in assay [4] was determined as 8.07 fold. The “fold more toxic to MCF-7 cells than ordinary VERO cells” value in assay [5] is recorded as 7.32 fold. The “fold more toxic to HCT-116 cells than normal VERO cells” value in assay [6] is 5.88 fold. Moreover, in assay [3], the “fold more toxic to A549 cells than VERO normal cells” value is listed as 10.44 fold.

Consider `NC1=NN(C(=O)C=Cc2ccccc2)C(=O)C1N=Nc1ccccc1C(=O)O` (stereo not drawn) [Compound 2, 2-((3-Amino-1-cinnamoyl-5-oxo-4,5-dihydro-1H-pyrazol-4-yl)diazenyl)benzoic acid], for which the IC50 stood at 8.8 ± 0.5 µM in assay [4]; 8.3 ± 0.5 µM in assay [5]; 37 ± 3.9 µM in assay [1]; 10.6 ± 1.5 µM in assay [6]; 1.31 ± 0.4 µM in assay [2]; 6.3 ± 0.5 µM in assay [3]. In assay [4], the “fold toxic” value worked out at 6.78 fold. Moreover, the “fold more toxic to MCF-7 cells than ordinary VERO cells” value in assay [5] was 7.19 fold. In addition, the “fold more toxic to HCT-116 cells than normal VERO cells” value in assay [6] worked out at 5.63 fold. Further, the “fold more toxic to A549 cells than VERO normal cells” value in assay [3] is recorded as 9.48 fold.

As to `NC1=NN(c2ccc([N+](=O)[O-])cc2[N+](=O)[O-])C(=O)C1N=Nc1ccccc1C(=O)O` (stereo not drawn) [Compound 3, 2-((3-Amino-1-(2,4-dinitrophenyl)-5-oxo-4,5-dihydro-1H-pyrazol-4-yl)diazenyl)benzoic acid], the IC50 in assay [4] was 8.95 ± 0.5 µM; in assay [5], 8.65 ± 0.8 µM; in assay [1], 38.6 ± 3.8 µM; in assay [6] it was 11 ± 1.1 µM; in assay [2], 1.49 ± 0.4 µM; in assay [3], 6.1 ± 0.5 µM. For the same molecule, the “fold toxic” value in assay [4] amounted to 6.08 fold. Further, the “fold more toxic to MCF-7 cells than ordinary VERO cells” value in assay [5] was determined as 6.29 fold. In assay [6], the “fold more toxic to HCT-116 cells than normal VERO cells” value is given as 4.95 fold. Further, the “fold more toxic to A549 cells than VERO normal cells” value in assay [3] amounted to 8.92 fold.
